# Activity calls are given as the source filed them. The rule behind the calls is not given here.
# Tests used:
# Candida albicans = assay: Antimicrobial activity against Candida albicans ATCC 44373 by broth microdilution method; format: functional
# In short: (§1)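 Yeasts grown on potato dextrose agar. Inoculum was standardized by McFarland turbidity as for bacteria, into RPMI 1640 broth (M27-A2). DMSO-dissolved compound was tested in twofold dilutions from 320 to 1.25 at 35 °C for 24 h, in duplicate. MIC was the lowest concentration completely inhibiting visible growth. Fungicidal concentration was read by subculturing 20 µL from clear wells on Sabouraud dextrose agar at 35 °C.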
# Candida dubliniensis = assay: Antimicrobial activity against Candida dubliniensis CBS 7987 by broth microdilution method; format: functional; in short: as §1
# Nakaseomyces glabratus = assay: Antimicrobial activity against Candida glabrata […] by broth microdilution method; format: functional; in short: as §1
# [1] = system: Cryptococcus deneoformans; assay: Antimicrobial activity against Cryptococcus neoformans var.neoformans serotype D ATCC 28952 by broth microdilution method; format: functional
# In short: (§2)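 Organism grown on potato dextrose agar, with turbidity-standardized inoculum in RPMI 1640 broth (M27-A2). DMSO-dissolved compound was tested in twofold dilutions from 320 to 1.25 at 35 °C, incubated up to 72 h, in duplicate. MIC was the lowest concentration with no visible growth. Cidal concentration was read by subculturing 20 µL from clear wells on Sabouraud dextrose agar, incubated for the same period.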
# Saccharomyces cerevisiae = assay: Antimicrobial activity against Saccharomyces cerevisiae ATCC 2601 by broth microdilution method; format: functional; in short: as §2
# Staphylococcus aureus = assay: Antimicrobial activity against Staphylococcus aureus ATCC 25923 by broth microdilution method; format: functional; conditions: for MBC: read-out: MFC
# In short: (§3)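 Bacteria grown overnight on Mueller–Hinton agar. Colonies were suspended in saline to McFarland turbidity (about 10^8 cfu/mL), diluted 1:100 in saline, then 1:20 in Mueller–Hinton broth, giving 5 · 10^4 cfu/mL per well. DMSO-dissolved compound was tested in twofold dilutions from 320 to 1.25 at 35 °C for 24 h. MIC was the lowest concentration with no visible turbidity (M7-A4). Bactericidal concentration was read by subculturing clear wells on Mueller–Hinton agar.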
# Klebsiella pneumoniae = assay: Antimicrobial activity against Klebsiella pneumoniae ATCC 1003 by broth microdilution method; format: functional; conditions: for MBC: read-out: MFC; in short: as §3
# Escherichia coli = assay: Antimicrobial activity against Escherichia coli ATCC 25922 by broth microdilution method; format: functional; in short: as §3
# [2] = (§4) Antimicrobial activity against Salmonella setubal ATCC 19196 by broth microdilution method; format: functional, Salmonella enterica subsp. enterica serovar Setubal; conditions: Salmonella enterica; in short: as §3
# Prototheca zopfii = assay: Antimicrobial activity against Prototheca zopfii by broth microdilution method; format: functional; in short: as §2
# Pseudomonas aeruginosa = assay: Antimicrobial activity against Pseudomonas aeruginosa ATCC 27853 by broth microdilution method; format: functional; in short: as §3
# Rhizopus arrhizus = assay: Antimicrobial activity against Rhizopus oryzae isolate by broth microdilution method; format: functional
# Sporothrix schenckii = assay: Antimicrobial activity against Sporothrix schenckii ATCC 1146 by broth microdilution method; format: functional
# Fusarium solani = assay: Antimicrobial activity against Fusarium solani isolate by broth microdilution method; format: functional
# Aspergillus fumigatus = assay: Antimicrobial activity against Aspergillus fumigatus isolate by broth microdilution method; format: functional
# Aspergillus flavus = assay: Antimicrobial activity against Aspergillus flavus isolate by broth microdilution method; format: functional
# Aspergillus niger = assay: Antimicrobial activity against Aspergillus niger isolate by broth microdilution method; format: functional
# Aspergillus terreus = assay: Antimicrobial activity against Aspergillus terreus isolate by broth microdilution method; format: functional
# Scedosporium boydii = assay: Antimicrobial activity against Pseudallescheria boydii isolate by broth microdilution method; format: functional
# [3] = system: Salmonella enterica subsp. enterica serovar Setubal; assay: as §4; format: functional; in short: as §3
smiles,measurement,setting,value
O=C(Nc1ccccc1O)c1ccoc1,MFC,Candida albicans,320 µg/mL
same,MIC,Candida albicans,160 µg/mL
same,MFC,Candida dubliniensis,160 µg/mL
same,MIC,Candida dubliniensis,80 µg/mL
same,MFC,Nakaseomyces glabratus,160 µg/mL
same,MIC,Nakaseomyces glabratus,160 µg/mL
same,MFC,[1],20 µg/mL
same,MIC,[1],5 µg/mL
same,MFC,Saccharomyces cerevisiae,160 µg/mL
same,MIC,Saccharomyces cerevisiae,160 µg/mL
same,MIC,Staphylococcus aureus,20 µg/mL
same,MBC,Staphylococcus aureus,320 µg/mL
same,MIC,Klebsiella pneumoniae,20 µg/mL
same,MBC,Klebsiella pneumoniae,320 µg/mL
same,MBC,Escherichia coli,320 µg/mL
same,MIC,Escherichia coli,160 µg/mL
same,MBC,[2],320 µg/mL
same,MIC,[2],160 µg/mL
same,MFC,Prototheca zopfii,80 µg/mL
same,MIC,Prototheca zopfii,40 µg/mL
same,MBC,Pseudomonas aeruginosa,160 µg/mL
same,MIC,Pseudomonas aeruginosa,10 µg/mL
same,MFC,Rhizopus arrhizus,320 µg/mL
same,MIC,Rhizopus arrhizus,320 µg/mL
same,MFC,Sporothrix schenckii,320 µg/mL
same,MIC,Sporothrix schenckii,320 µg/mL
same,Activity,Fusarium solani,inactive
same,MIC,Fusarium solani,320 µg/mL
same,MFC,Aspergillus fumigatus,320 µg/mL
same,MIC,Aspergillus fumigatus,160 µg/mL
same,Activity,Aspergillus flavus,inactive
same,MIC,Aspergillus flavus,320 µg/mL
same,MFC,Aspergillus niger,320 µg/mL
same,MIC,Aspergillus niger,320 µg/mL
same,Activity,Aspergillus terreus,inactive
same,MIC,Aspergillus terreus,320 µg/mL
same,MFC,Scedosporium boydii,160 µg/mL
same,MIC,Scedosporium boydii,160 µg/mL
NS(=O)(=O)c1ccc(NC(=O)c2ccoc2)cc1,Activity,Candida albicans,inactive
same,Activity,Candida dubliniensis,inactive
same,Activity,Nakaseomyces glabratus,inactive
same,Activity,[1],inactive
same,Activity,Saccharomyces cerevisiae,inactive
same,Activity,Staphylococcus aureus,inactive
same,MIC,Klebsiella pneumoniae,20 µg/mL
same,MBC,Klebsiella pneumoniae,320 µg/mL
same,Activity,Escherichia coli,inactive
same,MIC,[2],160 µg/mL
same,Activity,[3],inactive
same,Activity,Prototheca zopfii,inactive
same,Activity,Pseudomonas aeruginosa,inactive
same,Activity,Rhizopus arrhizus,inactive
same,Activity,Sporothrix schenckii,inactive
same,Activity,Fusarium solani,inactive
same,Activity,Aspergillus fumigatus,inactive
same,MFC,Aspergillus flavus,320 µg/mL
same,MIC,Aspergillus flavus,320 µg/mL
same,MFC,Aspergillus niger,320 µg/mL
same,MIC,Aspergillus niger,320 µg/mL
same,Activity,Aspergillus terreus,inactive
same,Activity,Scedosporium boydii,inactive
O=C(Nc1nc[nH]n1)c1ccoc1,MFC,Candida albicans,80 µg/mL
same,MIC,Candida albicans,80 µg/mL
same,MFC,Candida dubliniensis,80 µg/mL
same,MIC,Candida dubliniensis,40 µg/mL
same,MFC,Nakaseomyces glabratus,80 µg/mL
same,MIC,Nakaseomyces glabratus,80 µg/mL
same,MFC,[1],80 µg/mL
same,MIC,[1],20 µg/mL
same,MFC,Saccharomyces cerevisiae,320 µg/mL
same,MIC,Saccharomyces cerevisiae,160 µg/mL
same,MIC,Staphylococcus aureus,160 µg/mL
same,MBC,Staphylococcus aureus,160 µg/mL
same,MIC,Klebsiella pneumoniae,320 µg/mL
same,MBC,Klebsiella pneumoniae,320 µg/mL
same,Activity,Escherichia coli,inactive
same,MIC,Escherichia coli,320 µg/mL
same,MIC,[2],320 µg/mL
same,Activity,[3],inactive
same,MFC,Prototheca zopfii,160 µg/mL
same,MIC,Prototheca zopfii,160 µg/mL
same,MBC,Pseudomonas aeruginosa,320 µg/mL
same,MIC,Pseudomonas aeruginosa,160 µg/mL
same,Activity,Rhizopus arrhizus,inactive
same,MIC,Rhizopus arrhizus,320 µg/mL
same,MFC,Sporothrix schenckii,320 µg/mL
same,MIC,Sporothrix schenckii,160 µg/mL
same,Activity,Fusarium solani,inactive
same,MIC,Fusarium solani,320 µg/mL
same,Activity,Aspergillus fumigatus,inactive
same,MIC,Aspergillus fumigatus,320 µg/mL
same,Activity,Aspergillus flavus,inactive
same,MIC,Aspergillus niger,320 µg/mL
same,Activity,Aspergillus terreus,inactive
same,MFC,Scedosporium boydii,320 µg/mL
same,MIC,Scedosporium boydii,320 µg/mL
O=C(NCCCO)c1ccoc1,MFC,Candida albicans,160 µg/mL
same,MIC,Candida albicans,80 µg/mL
same,MFC,Candida dubliniensis,160 µg/mL
same,MIC,Candida dubliniensis,160 µg/mL
same,MFC,Nakaseomyces glabratus,160 µg/mL
same,MIC,Nakaseomyces glabratus,160 µg/mL
same,MFC,[1],80 µg/mL
same,MIC,[1],40 µg/mL
same,Activity,Saccharomyces cerevisiae,inactive
same,MIC,Saccharomyces cerevisiae,320 µg/mL
same,MIC,Staphylococcus aureus,160 µg/mL
same,MBC,Staphylococcus aureus,320 µg/mL
same,Activity,Klebsiella pneumoniae,inactive
same,MIC,Klebsiella pneumoniae,320 µg/mL
same,Activity,Escherichia coli,inactive
same,Activity,[3],inactive
same,MFC,Prototheca zopfii,160 µg/mL
same,MIC,Prototheca zopfii,160 µg/mL
same,MBC,Pseudomonas aeruginosa,160 µg/mL
same,MIC,Pseudomonas aeruginosa,160 µg/mL
same,MFC,Rhizopus arrhizus,320 µg/mL
same,MIC,Rhizopus arrhizus,320 µg/mL
same,MFC,Sporothrix schenckii,320 µg/mL
same,MIC,Sporothrix schenckii,320 µg/mL
same,MFC,Fusarium solani,320 µg/mL
same,MIC,Fusarium solani,320 µg/mL
same,Activity,Aspergillus fumigatus,inactive
same,MIC,Aspergillus fumigatus,320 µg/mL
same,Activity,Aspergillus flavus,inactive
same,Activity,Aspergillus niger,inactive
same,MIC,Aspergillus niger,320 µg/mL
same,MFC,Aspergillus terreus,320 µg/mL
same,MIC,Aspergillus terreus,320 µg/mL
same,MFC,Scedosporium boydii,320 µg/mL
same,MIC,Scedosporium boydii,320 µg/mL

# Reference: ChEMBL document CHEMBL1146380, “Synthesis, antimicrobial activity, and QSAR studies of furan-3-carboxamides” (2007)
